NadD inh: NadD (S. aureus) enzyme inhibition; purified NadD enzyme, colorimetric absorbance read-out; inhibition, % at 20 µM; 0.78% of 360,000 active; in the data active = inhibition above about 26%
Scp1 inh: blocks human Scp-1 phosphatase activity. AID 493091. 0.88% of 340,000 active. inhibition, % at 20 µM. Q9GZU7. Recombinant Scp1, phosphopeptide, malachite green phosphate absorbance;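 active = inhibition above about 50% at 20 µM, limit read from the data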
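Assay system: SCP-1 catalytic fragment, aa 76-261 | Buffer or medium: Tris acetate buffer pH 5.5 with MgCl2 and Tween-20 | Compound: One concentration, 20 µM, with 1.0% DMSO | Also added: Phospho 17-mer peptide substrate | Signal: Absorbance at 630 nm | Incubation: 45 min enzyme reaction at room temperature | Measure: % inhibition of SCP-1 phosphate liberation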
STEP block: STEP (human) phosphatase inhibition | recombinant STEP, OMFP fluorogenic substrate, fluorescence | inhibition, % at 20 µM | 0.25% of 360,000 active | AID 588621;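 active = inhibition at 20 µM, scaled per plate between control wells, above about 37%, limit read from the data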
Target sequence (P54829 whole entry, looked up): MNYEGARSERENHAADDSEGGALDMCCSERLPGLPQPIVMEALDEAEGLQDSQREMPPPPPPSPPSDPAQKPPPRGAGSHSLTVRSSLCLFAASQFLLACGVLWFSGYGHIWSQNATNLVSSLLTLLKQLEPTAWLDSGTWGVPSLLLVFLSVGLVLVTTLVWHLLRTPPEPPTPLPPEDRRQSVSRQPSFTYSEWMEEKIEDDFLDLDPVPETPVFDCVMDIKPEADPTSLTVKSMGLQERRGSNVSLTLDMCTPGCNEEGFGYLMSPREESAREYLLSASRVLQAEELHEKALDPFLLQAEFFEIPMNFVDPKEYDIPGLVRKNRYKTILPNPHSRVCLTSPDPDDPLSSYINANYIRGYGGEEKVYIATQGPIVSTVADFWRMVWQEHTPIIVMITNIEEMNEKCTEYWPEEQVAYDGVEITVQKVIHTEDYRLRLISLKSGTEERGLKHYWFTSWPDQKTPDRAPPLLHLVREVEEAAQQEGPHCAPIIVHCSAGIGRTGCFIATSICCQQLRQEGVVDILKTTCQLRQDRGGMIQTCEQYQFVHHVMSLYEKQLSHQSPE
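Material: STEP (striatal-enriched tyrosine phosphatase) enzyme, cell-free | Medium: 50 mM Bis-Tris pH 6.0 with 2.5 mM DTT and 0.005% Tween 20 | Read-out: Percent inhibition scaled to no-enzyme and uninhibited-enzyme controls, plate-pattern corrected | Signal: Fluorescence read at 480 nm ex / 540 nm em | Times: 20 min reaction, room temperature, in the dark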
LMPTP block: blocks human LMPTP phosphatase | P24666 | recombinant LMPTP-A, OMFP fluorogenic substrate, fluorescence intensity | inhibition, % at 20 µM | 0.22% of 360,000 active;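 active = compounds that cut the enzyme signal by at least half of the control window in the single-dose screen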
Target sequence (P24666 whole entry, looked up): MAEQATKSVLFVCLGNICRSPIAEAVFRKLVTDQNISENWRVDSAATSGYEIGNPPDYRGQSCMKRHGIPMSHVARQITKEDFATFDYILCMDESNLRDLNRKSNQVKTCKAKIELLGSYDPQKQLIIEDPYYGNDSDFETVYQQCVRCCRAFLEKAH
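Test system – LMPTP-A phosphatase enzyme · Quantity – 0.625 nM LMPTP-A final · Reagent – OMFP substrate, 400 µM final · Dosing – one test concentration per compound, 20 µM, with 3% DMSO overall · Timing – 50 min enzyme reaction at room temperature, protected from light · Detection – fluorescence intensity · Controls – substrate-only low control, DMSO enzyme-plus-substrate high control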
rCAG binder: molecules binding r(CAG) RNA repeats; r(CAG) RNA repeat, TO-PRO-1 dye displacement fluorescence; 1.3% of 370,000 active; inhibition, % at 3 µM;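 active = inhibition above the plate cutoff, the mean of all test compounds on that plate plus 3 SD, cut at about 35% in these data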;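 also: higher means more dye released from RNA so lower well fluorescence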
rCAG binder conf: r(CAG) RNA repeat binding, confirmation; shares compounds with rCAG binder; TO-PRO-1 dye displacement fluorescence; inhibition, % at 3 µM; 70% of 4,300 active; AID 652065;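 active = inhibition above a per-plate cutoff, the mean inhibition of sample wells plus 3 SD, cut at about 35% in these data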;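 also: loss of TO-PRO-1 fluorescence as compound displaces dye from 1x1 AA loop RNA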
dCAG dye counter: counter-screen for rCAG RNA binders: DNA CAG dye complex inhibitors; shares compounds with rCAG binder; d(CAG) DNA oligo TO-PRO-1 dye displacement, fluorescence; inhibition, % at 3 µM; 94% of 4,300 active;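 active = inhibition above its plate's cutoff, the mean test-well inhibition plus 3 SD, cut at about 4.8% in these data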;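 also: hits displace the dye from DNA and so lower well fluorescence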
dCAG dye DR: DNA CAG dye complex inhibition, dose response counter-screen; 20% of 250 active; DNA CAG/GTC duplex TO-PRO-1 dye displacement fluorescence; IC50, µM; shares compounds with rCAG binder; in the data active = IC50 below about 10 µM
Each line names hits and unclear results; the compound was inactive in the other large screens (follow-up assays come after a bar, where shown). Sampled rows, rich in hits. Any-hit rate of the full collection: about 2.6%.

Cc1cccc(C(=O)OCC(=O)NCc2ccco2)c1	none
Cc1cc(NS(=O)(=O)c2ccc(NC(=O)COc3ccc(Cl)c(C)c3)cc2)no1	rCAG binder 41.4 | rCAG binder conf inactive | dCAG dye counter 8.3
COc1cc(/C=C2\CC/C(=C\c3cc(OC)c(O)c(OC)c3)C2=O)cc(OC)c1O	rCAG binder 36 | rCAG binder conf 40 | dCAG dye counter 15
O=C(COC(=O)c1ccco1)NCc1ccc2c(c1)OCO2	none
O=C(CSc1nc(O)cc(=O)n1-c1ccccc1)Nc1nc2ccccc2s1	rCAG binder 44.0 | rCAG binder conf 51.6 | dCAG dye counter 18.6
Cc1ccc(NC(=O)c2ccc(NCCN)c([N+](=O)[O-])c2)cc1Cl	rCAG binder 38 | rCAG binder conf inactive | dCAG dye counter inactive
CCc1cc(=O)oc2cc(C)cc(OCC(=O)N[C@@H](CSCc3ccccc3)C(=O)O)c12	rCAG binder 47 | rCAG binder conf 40 | dCAG dye counter 8.3
O=C(Nc1ccc(Cl)c(S(=O)(=O)N2CCOCC2)c1)c1cc(-c2ccccn2)nc2ccccc12	none
COCC1=C(C(=O)OC(C)OC(=O)OC(C)C)N2C(=O)[C@@H](NC(=O)/C(=N\OC)c3csc(N)n3)[C@H]2SC1 (some centres undefined)	none
COc1cccc(CN2c3ccc(Br)cc3C(=O)CS2(=O)=O)c1	rCAG binder 52 | rCAG binder conf 39 | dCAG dye counter 16
NC(=O)C1=CN([C@@H]2O[C@H](COP(=O)(O)OP(=O)(O)OC[C@H]3O[C@@H](n4cnc5c(N)ncnc54)[C@H](O)[C@@H]3O)[C@@H](O)[C@H]2O)C=CC1	none (no result: NadD inh, Scp1 inh, STEP block, LMPTP block)
CCCNC(=O)N1[C@@H](CO)[C@H](c2ccc(C3=CCCC3)cc2)[C@@H]1CN(CC)S(=O)(=O)c1ccccc1[N+](=O)[O-]	none (no result: NadD inh, Scp1 inh, STEP block, LMPTP block)
CCOC(=O)c1c(NC(=O)c2ccccc2C(=O)O)sc2c1CCC2	rCAG binder 47 | rCAG binder conf inactive | dCAG dye counter 7.3
Cc1ccc(C)c(SCC(=O)NCc2ccco2)c1	none
O=C(CCCn1c(SCC(=O)NC2CCCCC2)nc2ccccc2c1=O)NCC1CCCO1 (centres undefined)	none
CCc1ccc(S(=O)(=O)Nc2ccc(-c3nc4cccnc4s3)cc2)s1	rCAG binder 56.8 | rCAG binder conf 57.6 | dCAG dye counter 21.7
O=C(N/N=C/c1cc(Br)c(O)c(Br)c1)c1cc2c(ccc3ccccc32)o1	rCAG binder 96 | rCAG binder conf 78 | dCAG dye counter 46
COc1ccc(-c2nn(CCC(=O)O)cc2CCC(=O)O)cc1	none
Cc1ccc(N/N=C(/Sc2nnnn2-c2ccccc2)C(=O)c2ccccc2)cc1	rCAG binder 68 | rCAG binder conf 53 | dCAG dye counter 21 | dCAG dye DR inactive
COC(=O)C1CN(C2CCCC2)CCS(=O)(=O)N1Cc1cn(Cc2ccc(OC)cc2)nn1 (centres undefined)	none (no result: NadD inh, Scp1 inh, STEP block, LMPTP block)
O=C(Nc1ccccc1C(=O)O)c1cc(S(=O)(=O)N2CCOCC2)c(Br)s1	rCAG binder 47 | rCAG binder conf 67 | dCAG dye counter 36
Cc1cc(C(C#N)c2ccc(Cl)cc2)c(Cl)cc1NC(=O)c1cc(I)cc(I)c1O (centres undefined)	NadD inh 52, rCAG binder 73 | rCAG binder conf 93 | dCAG dye counter 78
O=C(CSc1nc(O)cc(=O)n1-c1ccccc1)Nc1ccc2c3c(cccc13)CC2	rCAG binder 45 | rCAG binder conf inactive | dCAG dye counter 12
Nc1nc(SCc2nnc(SCC(=O)O)n2-c2ccccc2)nc2sc3c(c12)CCCC3	rCAG binder 61 | rCAG binder conf 69 | dCAG dye counter 23 | dCAG dye DR inactive
CCCc1cc(=O)[nH]c(NCc2ccc(Cl)cc2)n1	none
CCN(c1cccc(C)c1)S(=O)(=O)c1nnc(NC(=O)c2ccco2)s1	rCAG binder 39 | rCAG binder conf inactive | dCAG dye counter 6.5
CN(C)c1nc(N2CCN(c3ccc(F)cc3)CC2)c(C#N)c(=O)o1	none
CCN(Cc1ccccc1)S(=O)(=O)c1ccc(C(=O)Nc2nnc(C3CC3)o2)cc1	rCAG binder 45 | rCAG binder conf 36 | dCAG dye counter 12
Cc1ccc(Cl)cc1N1CCN(S(=O)(=O)c2ccc3[nH]c(=O)ccc3c2)CC1	none
COc1ccc(C2CC(=O)C(c3cccc(Cl)c3)=CN2Cc2ccccc2)cc1 (centres undefined)	none (no result: NadD inh, Scp1 inh, STEP block, LMPTP block)
COc1ccc(C2CC(c3ccccc3)=NN2c2ccc(S(N)(=O)=O)cc2)cc1OC (centres undefined)	none
Nc1nc(-c2ccccc2)c(-c2ccc([N+](=O)[O-])cc2)s1	none
CCCCCN1CCCCC(NC(=O)c2ccc(F)cc2)C1=O (centres undefined)	none (no result: NadD inh, Scp1 inh, STEP block, LMPTP block)
C/C(CC(=O)Nc1ccc2c(c1)OCCO2)=N\NC(=O)Cc1ccc(Cl)cc1	none
NNS(=O)(=O)c1ccc2c(c1)Cc1cc(S(=O)(=O)NN)ccc1-2	rCAG binder 42 | rCAG binder conf inactive | dCAG dye counter inactive
COc1ccc2c(c1OC)C(=O)N1N=C(c3ccccc3)CC21 (centres undefined)	none
CC(=O)C1C(=O)c2c(cccc2[N+](=O)[O-])C1=Nc1ccc(S(N)(=O)=O)cc1 (centres undefined)	rCAG binder 38 | rCAG binder conf inactive | dCAG dye counter 13
O=C1NC(=S)S/C1=C\c1ccc(SCc2ccccc2)o1	rCAG binder 82 | rCAG binder conf 79 | dCAG dye counter 43
CC1(C(=O)NS(=O)(=O)Cc2cccc(Cl)c2)CCN1C(=O)C1(c2ccc(Cl)cc2)CC1 (centres undefined)	rCAG binder 54 (no result: Scp1 inh) | rCAG binder conf 45 | dCAG dye counter 11
CN(C(=O)c1cccc(NC(=O)Cc2ccc(NC(=O)C3CCCN(C(=O)c4ccccc4)C3)cc2)c1)C1CC1 (centres undefined)	none (no result: NadD inh, Scp1 inh, STEP block, LMPTP block)
O=C(Cc1c(C(=O)O)[nH]c2ccc(Cl)cc12)Nc1ccc2c(c1)OCCO2	rCAG binder 50 | rCAG binder conf 42 | dCAG dye counter 8.4
COC(=O)Nc1sc2c(c1C(N)=O)CCCCCC2	none
C[C@H](O)[C@@H]1CN2CCc3c([nH]c4c(-c5ccc6c(c5)OCO6)cccc34)[C@@H]2C[C@@H]1N(C)C(=O)NC1CCCCC1	none (no result: NadD inh, Scp1 inh, STEP block, LMPTP block)

High-throughput results deposited in PubChem by several laboratories.
